Experimental data: ChEMBL document CHEMBL1130129, “Immunologically specific activation of a cephalosporin derivative of mitomycin C by monoclonal antibody beta-lactamase conjugates” (J Med Chem, 1997)

Key:
Assay type in all cases: functional, cell-based
H2987 cell line [1] = test: Inhibitory activity against H2987, human lung adenocarcinoma cell line in absence of Enterobacter cloacae bL
Procedure, shortened: (§1)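 Cells plated at 4000 or 8000/well in IMDM with 10% FBS, left to adhere 18 h at 37 °C, then washed with RPMI/10% FBS. Compound exposure 1 h at 37 °C with no enzyme, followed by IMDM wash and 18 h culture. [3H]thymidine pulse at 1 µCi/well (18 h at 4000 cells/well, 6 h at 8000). IC50 is the concentration giving 50% incorporation versus untreated cells; mean of five experiments.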

Clone 62 [2] = test: Inhibitory activity against clone62, a mouse melanoma cell line in absence of Enterobacter cloacae bL; procedure, shortened: as §1
H2987 cell line [3] = test: Inhibitory activity against H2987, human lung adenocarcinoma cell line in presence of Enterobacter cloacae bL
Procedure, shortened: (§2)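 Adherent cells (4000 or 8000/well, 18 h, 37 °C, IMDM/10% FBS) washed with RPMI/10% FBS. Exposed 1 h at 37 °C to graded compound concentrations together with purified E. cloacae β-lactamase (10 µg/mL), then washed and cultured 18 h. [3H]thymidine pulse at 1 µCi/well (18 h or 6 h by seeding density). IC50 is 50% incorporation relative to untreated controls; five independent experiments.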

Clone 62 [4] = test: Inhibitory activity against clone62, a mouse melanoma cell line in presence of Enterobacter cloacae bL; procedure, shortened: as §2

Compound | IC50 (H2987 cell line [1]) [µM] | IC50 (Clone 62 [2]) [µM] | IC50 (H2987 cell line [3]) [µM] | IC50 (Clone 62 [4]) [µM]
CO[C@@]12[C@H](COC(N)=O)C3=C(C(=O)C(C)=C(N)C3=O)N1C[C@@H]1N[C@@H]12 [MITOMYCIN] | 1.6 | 1.5 | – | –
CO[C@@]12[C@H](COC(N)=O)C3=C(C(=O)C(C)=C(NCC4=C(C(=O)O)N5C(=O)[C@@H](NC(=O)CCCC(=O)O)[C@H]5SC4)C3=O)N1C[C@@H]1N[C@@H]12 | 26.4 | 30.1 | 1.2 | 3
CO[C@@]12[C@H](COC(N)=O)C3=C(C(=O)C(C)=C(NCC4=C(C(=O)O)N5C(=O)[C@@H](NC(=O)Cc6ccccc6)[C@H]5SC4)C3=O)N1C[C@@H]1N[C@@H]12 | 10.4 | 3.5 | 2.8 | 1.4
